Assay outcomes as filed in PubChem.
Rows were chosen to be rich in hits. Some 3.5% of all compounds tested hit in one or more screens of this group.
MrgX1 antagonist: human MrgX1 receptor antagonism, primary screen; Q96LB2; AID 588676; MRGX1-HEK293 calcium flux, Fluo-4, BAM8-22 antagonism; hits give low values; B-score at 10 µM; actives 1.3% (n = 310,000);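 active = calcium-response B-score plate-corrected more than 3 library SD below zero, starting fluorescence within 5 deviations, no agonist response on first addition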;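 note: peak minus trough fluorescence over baseline after final BAM8-22 challenge near maximal dose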
Target sequence (Q96LB2 whole entry, looked up): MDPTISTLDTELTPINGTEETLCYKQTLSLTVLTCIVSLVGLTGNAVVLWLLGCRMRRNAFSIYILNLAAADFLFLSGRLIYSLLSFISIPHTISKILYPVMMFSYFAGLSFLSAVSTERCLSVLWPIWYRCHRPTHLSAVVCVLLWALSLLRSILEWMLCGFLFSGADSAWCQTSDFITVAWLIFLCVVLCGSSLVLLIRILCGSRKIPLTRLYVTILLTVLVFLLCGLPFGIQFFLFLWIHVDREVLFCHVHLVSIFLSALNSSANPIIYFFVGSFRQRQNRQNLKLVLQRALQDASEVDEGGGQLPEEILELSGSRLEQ
RGS4 act: potentiators or activators of RGS4; AID 463111; HEK293 M3R/inducible RGS4, carbachol calcium flux Fluo4; hits give low values; B-score at 10 µM; actives 0.92% (n = 310,000);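 active = B-score of the integrated calcium signal more than 4 SD below the library mean, with starting fluorescence not abnormally high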;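 note: negative B-score means reduced calcium response which marks RGS4 activation or potentiation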
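Assay system: Inducible-RGS4 HEK293 cells carrying M3 receptor | Schedule: Compound preincubation 20 min at room temperature before agonist | Signal: Kinetic calcium fluorescence imaging with Fluo4-AM dye, 2 µM | Read-out basis: B score from integrated fluorescence ratio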
MrgX1 PAM: allosterically activates human MrgX1 receptor signaling. B-score at 10 µM. Q96LB2. actives 0.63% (n = 310,000). AID 588675. MrgX1-HEK293, Fluo-4 calcium flux, FDSS; hits give high values;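 active = plate-corrected calcium response at least 3 library SD above typical, normal starting fluorescence, not activating the receptor alone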;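 note: compound read alongside a low EC10 to EC30 dose of BAM8-22 agonist; peak minus trough fluorescence over baseline measured at the second addition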
RGS4 block: inhibitors of human RGS4 | P49798 | B-score at 10 µM | HEK293 M3R/RGS4 inducible, Fluo-4 calcium flux; hits give high values; triggered by carbachol at its EC20 | actives 0.45% (n = 310,000);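 active = B-score, a plate-corrected calcium signal, over three deviations above library mean, with baseline fluorescence within five deviations of library mean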;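 note: RGS4 expression induced by doxycycline in cells with stable M3 receptor; B-score is computed from the integrated fluorescence ratio over baseline after carbachol; higher B-score means a larger calcium signal and so more RGS4 inhibition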
Target sequence (P49798 whole entry, looked up): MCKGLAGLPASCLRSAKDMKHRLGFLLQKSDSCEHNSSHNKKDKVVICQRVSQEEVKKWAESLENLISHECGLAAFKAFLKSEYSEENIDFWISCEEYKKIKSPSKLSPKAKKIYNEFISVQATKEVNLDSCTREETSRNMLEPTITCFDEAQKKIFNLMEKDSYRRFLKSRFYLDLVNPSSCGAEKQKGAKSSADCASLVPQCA
MrgX1 ag: human MrgX1 receptor agonism, primary screen. Q96LB2. MrgX1-HEK293 cells, Fluo-4 calcium fluorescence, agonist mode; hits give high values. B-score at 10 µM. actives 0.44% (n = 310,000);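 active = calcium response B-score plate-corrected fluorescence ratio at least 3 library SD, with starting fluorescence B-score inside 5 SD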
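System – MrgX1-expressing HEK293 cells · Incubation – cells plated overnight, dye loaded 0.5 h 37 °C, 0.5 h room temperature · Technique – kinetic Fluo-4 NW fluorescence of intracellular calcium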
MrgX1 ant reconf: human MrgX1 receptor antagonism, re-confirmation screen; shares compounds with MrgX1 antagonist; MrgX1-HEK293, BAM8-22 calcium flux, Fluo-4; hits give low values; remaining BAM8-22 calcium response % of control (hits give low values), % at 10 µM; actives 19% (n = 2,300);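 active = remaining agonist calcium response no higher than 100% minus 3 SD of agonist-only control wells, with starting fluorescence near control levels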;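 note: agonist BAM8-22 given at a near maximal EC90 to ECmax level; peak minus minimum fluorescence divided by baseline after agonist addition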
HEK293 Ca flux: MrgX1 antagonist counter-screen hit in parental HEK293 cells | fluorescence ratio F(max-min)/F0 at 10 µM | Fluo-4 calcium fluorescence, FDSS | AID 624111 | shares compounds with MrgX1 antagonist | actives 2% (n = 4,000);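 active = duplicate-averaged calcium fluorescence ratio at least three times the standard deviation of buffer wells, a nonspecific response in parental cells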
HEK293 Ca counter: counter-screen for MrgX1 allosteric activators: effect in parental HEK293 cells; parental HEK293 calcium flux, Fluo-4 fluorescence ratio; hits give high values; fluorescence ratio F(max-min)/F0 at 10 µM; AID 624114; actives 0.4% (n = 4,000); shares compounds with MrgX1 antagonist;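 active = calcium fluorescence ratio, averaged over duplicates, at least 3 SD of the buffer-well ratio, meaning a nonspecific response in receptor-free cells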;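 note: untransfected parental HEK293 lacking MrgX1 used as counterscreen for MrgX1 allosteric activators; fluorescence change taken during the second addition on a kinetic imager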
HEK293 Ca cntr2: counter-screen for MrgX1 activators: effect in parental HEK293 cells | fluorescence ratio F(max-min)/F0 at 10 µM | Fluo-4 calcium fluorescence (FDSS); hits give high values | shares compounds with MrgX1 antagonist | actives 8.7% (n = 4,000);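 active = calcium fluorescence ratio at least three times the spread of buffer wells, meaning a non-specific response in parental cells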
The depositor's hits bear a star; i = inactive; x = not tested or not shown.

SMILES | MrgX1 antagonist | RGS4 act | MrgX1 PAM | RGS4 block | MrgX1 ag | MrgX1 ant reconf | HEK293 Ca flux | HEK293 Ca counter | HEK293 Ca cntr2
CCOC(=O)c1sc(NC(=O)CSc2nnnn2-c2ccccc2)nc1C | i | i | i | i | i | x | x | x | x
COc1ccccc1CNC(=O)[C@@H]1CCCN1S(=O)(=O)c1ccc(C)cc1 | -6.65* | i | i | i | i | i | i | i | i
Cc1ccc(NC(=O)Cc2c(Cl)cccc2Cl)cc1S(=O)(=O)N(C)C | -19.1* | i | i | i | i | i | i | i | i
Cc1ccc(S(=O)(=O)NCCC(=O)N2CCCCCCC2)cc1C | -4.75* | i | i | i | i | i | i | i | i
S=C(NCc1cccs1)Nc1cccc(Cl)c1 | -5.06* | i | i | i | i | i | i | i | i
N#Cc1ccc(C(=O)NCC(c2ccco2)N2CCCC2)cc1 (stereo not given) | i | i | i | i | i | x | x | x | x
COc1ccc(Nc2nc(N)nc(CSc3nccn3C)n2)cc1 | -4.88* | i | i | i | i | i | i | i | i
COCCN(C(=O)COC(=O)c1cccs1)c1c(N)n(Cc2ccccc2)c(=O)[nH]c1=O | i | i | i | i | i | x | x | x | x
COc1ccc(CN(C(=O)/C=C/c2ccco2)C2CCS(=O)(=O)C2)cc1OC (stereo not given) | i | i | i | i | i | x | x | x | x
S=C(Nc1ccc(Cl)cc1)Nc1cccc2cnccc12 | -5.17* | i | i | i | i | i | i | i | i
COc1cc(OC)c(/C=C2\SC(=O)N(CC(=O)Nc3ccccc3F)C2=O)c(OC)c1 | i | i | i | i | i | x | x | x | x
COc1ccc(-c2c(C)[nH]n3c(=O)c(Cc4ccccc4)c(C)nc23)cc1 | i | i | i | i | i | x | x | x | x
CCc1nnc(NC(=O)CSc2nccn2-c2cccc(C)c2)s1 | i | i | i | i | i | x | x | x | x
CCOC(=O)c1cnc(N2CCN(C(=O)OCC)CC2)[nH]c1=O | i | i | i | i | i | x | x | x | x
Cc1cccc(NC(=S)NC(C)CCc2ccccc2)c1 (stereo not given) | -7.76* | i | i | i | i | i | i | i | i
COC(=O)c1sc(-c2ccc(C(C)(C)C)cc2)cc1NC(=O)c1ccccc1C(=O)O | -7.06* | i | i | i | i | 70.4%* | i | i | 99.5*
CCn1c(C)c(C(C)=O)cc(C#N)c1=O | i | i | i | i | i | x | x | x | x
O=C(NCCCNC(=O)c1ccc(Cl)cc1Cl)c1cnccn1 | i | i | i | i | i | x | x | x | x
O=C1c2ccncc2C(=O)N1CO | -4.96* | i | i | i | i | 85.1%* | i | i | i
Nc1cc(Cl)nnc1Cl | x | i | x | i | x | x | x | x | x
CC(C)Oc1ccc(CN2CCC(n3nccc3NC(=O)C3CC3)CC2)cc1 | i | i | i | i | i | x | x | x | x
CCOC(=O)CC1C(=O)NCCN1S(=O)(=O)c1ccc(F)cc1 (stereo not given) | i | i | i | i | i | x | x | x | x
COC(=O)CCCC1=CC2=C(c3ccccc3)C(=O)C(C)(OC(=O)C3CCCC3)C(=O)C2=CN1C1CC1 (stereo not given) | i | i | i | i | i | x | x | x | x
Cn1cc(CNC(=O)C2CCC(=O)N(Cc3ccccc3F)C2)cn1 (stereo not given) | -4.74* | i | i | i | i | i | i | i | i
CCOC(=O)c1c(C)[nH]c(C)c1S(=O)(=O)N(C)CC(=O)Nc1cc(C)ccc1OC | -9.1* | i | i | i | i | i | i | i | i
SMILES | MrgX1 antagonist | RGS4 act | MrgX1 PAM | RGS4 block | MrgX1 ag | MrgX1 ant reconf | HEK293 Ca flux | HEK293 Ca counter | HEK293 Ca cntr2
CSCc1ccc(C(=O)NCc2ccccc2)cc1 | i | i | i | i | i | x | x | x | x
CC(=O)c1cccc(OCc2cc(C(=O)N3CCSCC3)no2)c1 | -9.04* | i | i | i | i | i | i | i | i
Cc1ccc2sc(NC(=O)CSc3nc(C)cc(C)c3C#N)nc2c1 | -6.36* | i | i | i | i | i | i | i | i
O=C(CSc1nnc(CNC(=O)c2ccccc2)o1)NCc1ccccc1Cl | -6.59* | i | i | i | i | i | i | i | i
CCOc1ccc(C(=O)NCc2ccccc2)cc1Br | -5.38* | i | i | i | i | 85.1%* | i | i | i
Cc1ccc(N=Cc2cc3c(cc2O)OC(N)=C(C#N)C3c2ccccc2)cc1 (stereo not given) | -9.79* | i | i | i | i | 80.0%* | i | i | i
O=[N+]([O-])c1ccc(-c2ccc(/C=N/Nc3nc(N4CCCCC4)nc(N4CCCCC4)n3)o2)cc1 | x | i | x | i | x | x | x | x | x
O=C(NCc1ccccc1F)c1ccc(S(=O)(=O)Nc2cccc(C(F)(F)F)c2)cc1 | i | i | i | i | i | x | x | x | x
O=C(c1ccc(Cl)cc1)c1ccc(Oc2cc(NN3CCCCC3)c([N+](=O)[O-])cc2[N+](=O)[O-])cc1 | i | i | i | i | i | x | x | x | x
CC(Oc1ccc(Cl)cc1Cl)C(=O)Nc1ccc(S(=O)(=O)Nc2cnc3ccccc3n2)cc1 (stereo not given) | i | i | i | i | i | x | x | x | x
CNC(=S)N(CCCn1ccnc1)Cc1c(F)cccc1Cl | i | i | i | i | i | x | x | x | x
Cc1cccc(-n2nnc(C(=O)NCc3ccccc3)c2N)c1 | -8.4* | i | i | i | i | i | i | i | i
Cc1ccc(Cl)cc1NC(=O)COC(=O)CC1CC2CCC1C2 (stereo not given) | i | i | i | i | i | x | x | x | x
O=C(Nc1ccc2[nH]ccc2c1)c1ccc(F)cc1 | i | i | i | i | i | x | x | x | x
COC(=O)c1ccc2c(=O)n(CCCCCC(=O)O)c(=S)[nH]c2c1 | i | i | i | i | i | x | x | x | x
CCOC(=O)NC(NC(=O)OCC)C(=O)c1ccc(F)cc1 | -5.13* | i | i | i | i | i | i | i | i
